Source: PubChem BioAssay AID617 (SRMLSC, 2007)
The whole screen tested about 1,300 compounds, of which about 1,200 (92%) were called active. How the calls were made is not given here. The set was probably picked from earlier hits. The list is a sample of the results. Measured potencies and affinities stand elsewhere.

test: growth inhibitors of E. coli tolC mutant, dose response, strain BW25113 ΔtolC::kan (AID 617); settings: OD615, at 100 µM (top of the series)
Procedure, shortened: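 system = E. coli BW25113 tolC deletion strain (ΔtolC::kan), whole bacterial cells | technique = optical density (absorbance) at 615 nm | dosing = compounds in serially diluted dose-response series | times = bacterial growth with compound for 20 h, 37 °C | evaluation = growth-inhibition IC50 from four-parameter logistic curve, bounds set to 0% and 100%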

outcome, inactive:
O=C(COc1ccc(Cl)cc1)Nc1nc(-c2cccs2)cs1
COc1cc(C(=O)Nc2nc(-c3cccs3)cs2)cc(OC)c1OC
CC(C)n1c(C(=O)OCC(=O)NCc2ccc3c(c2)OCO3)cc2occc21
CCOC(=O)c1c(N)sc2c(OC)c(Br)ccc12
O=C(C1CCN(Cc2cc(Cl)ccc2O)CC1)N1CCN(Cc2ccccc2)CC1
CCCCCCn1c(CN2CCCC(C)C2)nc2c1c(=O)n(C)c(=O)n2C (stereo not drawn)
Cc1ccc(N(CC(=O)Nc2ccc3c(c2)OCCO3)S(=O)(=O)c2c(C)noc2C)cc1
COc1ccccc1N1CCN(C(=O)c2oc3cc(C)c(C)cc3c2C)CC1
COc1ccccc1N1CCN(C(=O)c2cc(-c3ccc(Br)cc3)on2)CC1
Cc1ccc(-c2noc(CCC(=O)N3CCN(c4cccc(C(F)(F)F)c4)CC3)n2)cc1
Cc1ccc(-c2nnn(CC(=O)N(Cc3cccs3)C(C(=O)NC(C)(C)C)c3ccco3)n2)o1 (stereo not drawn)
Cc1ccc(-c2noc(CN3CCN(c4ccccc4F)CC3)n2)cc1
C=C(C)COc1ccc(-c2[nH]ncc2-c2ccc(OC)c(OC)c2)c(O)c1
COc1ccc(-c2cnc(N)n2CC2CCCO2)cc1 (stereo not drawn)
COc1cc(OC)cc(-n2nnnc2SCC(=O)N2CCCc3ccccc32)c1
Cn1c(-c2ccc3c(c2)OCO3)cnc1N
CCCCCc1c(C)nc(Nc2ccccc2)[nH]c1=O
Cc1nn(-c2ccccc2)c2[nH]c(=O)c(CNCc3ccc4c(c3)OCO4)cc12
CCOC(=O)C1(N(CC)CC)Sc2cc(C)ccc2NC1=O (stereo not drawn)
Cc1cc(=O)oc2c1ccc1oc(/C(=N/O)c3ccccc3)c(C)c12
CN(C)Cc1nc2c(c(=O)[nH]1)C1(CCCCC1)Cc1ccccc1-2
Clc1ccc(Cn2ncc3c(N4CCCCC4)ncnc32)c(Cl)c1
COc1ccc(-c2csc(N(CC3CCCO3)C(=O)c3ccco3)n2)cc1 (stereo not drawn)
CN1/C(=C\C(=O)c2cccs2)Sc2ccccc21
CCOC(=O)c1ccc(NS(=O)(=O)c2ccc(SC)cc2)cc1
O=C(c1cc(C2CC2)on1)N1CCN(C(c2ccccc2)c2ccccc2)CC1
CC(C)n1c2ccccc2c2nc3ccccc3nc21
CCOC(=O)C1CCN(Cc2cn[nH]c2-c2ccc(C)cc2)CC1
